A short description of assay [1]: inhibitors of TNFa-induced NFkB p65 translocation, primary screen, imaging, HUVEC, MLSMR starter and 10KST1 sets (AID 438;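 active means inhibition above 20% together with a positive visual image hit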;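 further: compound added about 3h40 before a 20 min TNFalpha stimulation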;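 on inhibition: signal is the nuclear over cytoplasmic p65 intensity ratio per well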). As to conditions: HUVEC TNFa-induced p65 nuclear translocation; cell count: measured here: nuclei count (cytotoxicity indicator), at 2.08 µM; inhibition: at 2 µM, stronger effect = higher value, 0% TNFa-plus-vehicle, 100% no-TNFa wells.
The nature of assay [2]: endothelial E-selectin expression blockers – imaging, HUVEC, immunofluorescence, MLSMR starter and 10KST1 sets, primary screen (AID 487).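 On inhibition: signal is fraction of cell area covered by stained E-selectin grains.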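 On nuclei count: 100% = median nuclei count of all wells on the same plate.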 To be noted: HUVEC TNFalpha-induced E-selectin immunofluorescence imaging, at 2 µM; inhibition: stronger effect = higher value; nuclei count: measured here: cell number, toxicity.
The nature of assay [3]: Primary imaging screen for DUSP6 inhibitors that restore phospho-Erk in transfected HeLa cells, chemical complementation (AID 609;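 active means compounds giving at least 50% inhibition in the cell-based MKP-3 phosphatase rescue imaging test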;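 on inhibition: phospho-Erk level distribution per well compared with pooled transfected vehicle control wells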). As to conditions: HeLa MKP-3 transfected, phospho-Erk imaging KS statistic, at 10 µM, cells stimulated with TPA for 15 min.
In assay [4] the target is Dual specificity protein phosphatase 6 (Homo sapiens) (UniProt Q16828). Described as above. To be noted: HeLa MKP-3 transfected, phospho-Erk imaging KS statistic; at 10 µM; stronger effect = higher value; cells stimulated with TPA for 15 min.
In assay [5] the target is Voltage-gated potassium channel subunit beta-2 (Rattus norvegicus) (UniProt P62483). Briefly: inhibitors of rat Kvbeta2 reductase activity – biochemical, NADPH fluorescence, primary screen (AID 622;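 active means fluorescence slope higher than the sample average by over 3 SD, cut at about -0.22 in these data, passing the limit was not always enough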;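 further: slope of raw intensity against log time taken from 70 to 1610 s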). As to conditions: recombinant KvBeta, 4-cyanobenzaldehyde reduction, at 10 µM, stronger effect = higher value.
Assay [6] has the same target. Briefly: enhancers of rat Kvbeta2 NADPH turnover – biochemical, NADPH fluorescence, primary screen (AID 623;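 active means NADPH fluorescence slope more negative than the mean of all samples by about 3 SD, 99.7% confidence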;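 further: fluorescence intensity change per second fitted from 20 to 320 s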). To be noted: Recombinant KvBeta, NADPH fluorescence decrease slope, 10 min; at 10 µM; stronger effect = lower value.
Assay [7] concerns the target Muscarinic acetylcholine receptor M4 (Homo sapiens) (UniProt P08173). Briefly: M4-linked GIRK flux change, two-sided – cell-based, HEK293 M4/GIRK, thallium flux, BTC-AM, M4 allosteric agonist project, primary screen (AID 625;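 active means fluorescence slope after compound addition differing from the mean of all tested samples at 99.7% confidence, mostly higher but some lower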;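 further: thallium influx through GIRK channels coupled to M4 in HEK293 cells with BTC-AM dye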). To be noted: at 10 µM, actives lie on both sides. In a few lines:
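Material – HEK293 cells with M4 receptor and GIRK channels · Buffer or medium – pH 7.3 thallium assay buffer · Doses – one dose, 10 µM final · Timing – cells overnight at 37 °C, BTC-AM loading 1 h, reads 2 min total · Measured by – kinetic fluorescence with BTC-AM dye · Controls – carbachol and DMSO controls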

Assay [8] can be described thus: inhibitors of larval lipid processing in zebrafish, primary screen, whole organism, PED6 fluorescence, gall bladder and intestine (AID 686;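 active means a full or partial loss of lipid-probe fluorescence in the fish gall bladder, intestine or both, judged by eye; inactive means no fluorescence loss, or compound toxic to the fish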;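 further: larvae 5 to 7 days old with five fish per well; signal comes from phospholipase A2 cleavage of quenched PED6 carried via bile; overnight exposure to compound and PED6 before scoring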). To be noted: Zebrafish larvae PED6 lipid processing, fluorescence scoring; screened at 20 µM (by protocol). In outline:
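system = live zebrafish larvae aged 5-7 days, whole organism | probe or stimulus = ingested quenched lipid PED6 at 100 nM | doses = 20 µM single dose | timing = overnight exposure | detection = fluorescence microscopy with visual scoring of gall bladder and intestine | read-out = visual per-well fluorescence inhibition score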

Assay [9] can be described thus: loss of swimming-algae plug formation – whole organism, Chlamydomonas reinhardtii, WT vs cilia-less mutant, absorbance, 96-well, primary screen (AID 463189;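 active means inhibition at or above 50% relative to wild type and mutant plate controls; inactive means inhibition below 50%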;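 further: 0% = wild type cc124 cells in DMSO and 100% = ciliumless bld1 mutant cells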). To be noted: Chlamydomonas reinhardtii gravitaxis, OD600 absorbance, 2 days; at 10 µM; stronger effect = higher value.
Setting [10] is: measured here: cell density z-score.
[11] abbreviates: measured here: nuclear c-Myc green intensity z-score.
Setting [12] is: measured here: nuclear pErk red intensity z-score, stronger effect = higher value.

Here are results for twelve molecules from PubChem BioAssay.

Activity calls are given as the source filed them.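 How the source made its calls, unless noted: active means visually confirmed hit in the image check and inhibition above 20%; inconclusive means visually confirmed hit but inhibition not above 20%; inactive means no visual hit in the image check.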

Muscarinic acetylcholine receptor M4 (Homo sapiens), sequence (P08173 whole entry, looked up): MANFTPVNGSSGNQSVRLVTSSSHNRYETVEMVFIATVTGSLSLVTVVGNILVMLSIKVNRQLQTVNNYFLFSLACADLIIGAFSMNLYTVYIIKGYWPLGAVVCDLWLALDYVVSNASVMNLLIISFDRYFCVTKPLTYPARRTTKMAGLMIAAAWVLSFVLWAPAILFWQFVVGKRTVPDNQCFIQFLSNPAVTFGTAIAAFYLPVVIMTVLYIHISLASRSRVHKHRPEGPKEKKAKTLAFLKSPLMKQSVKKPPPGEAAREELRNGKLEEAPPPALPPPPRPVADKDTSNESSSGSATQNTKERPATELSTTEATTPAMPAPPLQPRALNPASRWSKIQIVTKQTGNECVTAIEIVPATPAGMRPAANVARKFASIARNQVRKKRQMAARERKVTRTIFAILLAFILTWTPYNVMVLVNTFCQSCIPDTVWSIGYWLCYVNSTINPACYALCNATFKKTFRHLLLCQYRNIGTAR
Voltage-gated potassium channel subunit beta-2 (Rattus norvegicus), sequence (P62483 whole entry, looked up): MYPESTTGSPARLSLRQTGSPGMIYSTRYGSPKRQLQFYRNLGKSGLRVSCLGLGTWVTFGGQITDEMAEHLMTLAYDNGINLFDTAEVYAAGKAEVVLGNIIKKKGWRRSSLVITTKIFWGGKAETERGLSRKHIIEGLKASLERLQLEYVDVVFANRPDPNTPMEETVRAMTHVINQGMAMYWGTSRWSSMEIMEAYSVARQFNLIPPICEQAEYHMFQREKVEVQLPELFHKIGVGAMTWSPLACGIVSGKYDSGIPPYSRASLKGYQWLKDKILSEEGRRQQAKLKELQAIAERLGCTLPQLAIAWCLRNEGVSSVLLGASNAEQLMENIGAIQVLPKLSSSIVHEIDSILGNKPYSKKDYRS
Dual specificity protein phosphatase 6 (Homo sapiens), sequence (Q16828 whole entry, looked up): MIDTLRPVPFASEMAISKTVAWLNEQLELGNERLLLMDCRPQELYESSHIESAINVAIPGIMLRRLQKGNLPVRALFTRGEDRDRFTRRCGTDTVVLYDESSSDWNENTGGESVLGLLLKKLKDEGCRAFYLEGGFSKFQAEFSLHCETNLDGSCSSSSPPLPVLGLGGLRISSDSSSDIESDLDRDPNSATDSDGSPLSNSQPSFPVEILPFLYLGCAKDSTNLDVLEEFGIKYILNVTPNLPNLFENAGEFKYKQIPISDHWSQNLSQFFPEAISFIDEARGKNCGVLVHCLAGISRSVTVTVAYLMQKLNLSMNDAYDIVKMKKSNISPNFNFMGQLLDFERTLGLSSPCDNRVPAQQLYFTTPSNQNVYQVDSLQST

For the molecule `COc1cccc(C2/C(=C(\O)c3ccc4c(c3)OCCO4)C(=O)C(=O)N2CCCN(C)C)c1OC` (stereo unspecified), the cell count in [1] was 396. The inhibition in [1] was 1.1% (inactive); in assay [2] it was -21.2% (inactive); in [4], -6.86% (inactive); in [9], 18.1% (inactive). For the same molecule, the nuclei count in assay [2] came to 174%. In addition, the z-score in assay [3] (setting [10]) is 0.231; in assay [3] (setting [11]), -0.342; in assay [3] (setting [12]) it was 2. The fluorescence slope in assay [5] was -0.452 (inactive); in assay [7] it was 0.00452 (inactive). Besides, the NADPH fluorescence slope in assay [6] is -9.9e-05 (inactive). Moreover, the molecule was classed as inactive in [8].
Consider `CCCC1Cc2c(sc3nc(SC)nc(N)c23)CO1` (stereo unspecified), for which, in assay [1], the cell count was found to be 489. The inhibition in assay [1] is -14.7% (inactive); in assay [2], 27.8% (inactive); in [4], -3.97% (inactive); in assay [9], 27.7% (inactive). Further, the nuclei count in assay [2] was found to be 170%. For the same molecule, the values for the z-score in assay [3] (setting [10]), in assay [3] (setting [11]) and in assay [3] (setting [12]) were -0.331, 0.0787 and 0.594, respectively. For the same molecule, the fluorescence slope was -0.47 (inactive) in [5] and 0.00573 (inactive) in assay [7]. For the same molecule, in [6], the NADPH fluorescence slope is -4.4e-05 (inactive). Further, the result in assay [8] was inactive.
With `COC(=O)[C@H]1CCCN1C(=O)Nc1cccc(Oc2c(F)c(F)c(F)c(F)c2F)c1`, the cell count in assay [1] was 709. In addition, the inhibition was -2.1% (inactive) in [1], 2.5% (inactive) in assay [2], 13.4% (inactive) in assay [4] and 36.9% (inactive) in assay [9]. In assay [2], this molecule registered a nuclei count of 205%. The z-score in [3] (setting [10]) was determined as 0.848; in assay [3] (setting [11]), 0.709; in assay [3] (setting [12]), 0.784. In addition, the fluorescence slope in assay [5] is -0.396 (inactive); in assay [7] it was 0.00536 (inactive). In [6], the NADPH fluorescence slope was -4.7e-05 (inactive). In assay [8], the molecule was classed as inactive.
As to `CCCSc1nc(N2CCOCC2)c2c(c1C#N)CCCC2`, the cell count in [1] came to 569. In addition, the inhibition in assay [1] is -12.9% (inactive); in assay [2], -93.9% (inactive); in assay [4], 10.9% (inactive); in assay [9] it was 5.19% (inactive). Also, the nuclei count in assay [2] was 147%. Further, the z-score in assay [3] (setting [10]) is 0.303; in assay [3] (setting [11]) it was 0.327; in [3] (setting [12]), 2.25. Further, the results for the fluorescence slope in assay [5] and in [7] were -0.467 (inactive) and 0.00772 (inactive), respectively. Moreover, the NADPH fluorescence slope in assay [6] is -0.000102 (inactive). Moreover, the molecule was classed as inactive in assay [8].
`Cc1ccc(-c2nn(C)c(=O)c3ccccc23)cc1CNC(=O)CSc1nc2ccccc2o1`: in assay [1], the cell count turned out to be 547. In addition, the inhibition is 3.6% (inactive) in assay [1], 21.6% (inactive) in [2], 1.98% (inactive) in assay [4] and 22.8% (inactive) in assay [9]. Moreover, the nuclei count in assay [2] amounted to 106%. For the same molecule, the z-score in assay [3] (setting [10]) was -1.01; in assay [3] (setting [11]), 1.51; in [3] (setting [12]), 0.619. Besides, the figures for the fluorescence slope in assay [5] and in assay [7] were -0.419 (inactive) and 0.00502 (inactive), respectively. In addition, the NADPH fluorescence slope in [6] is -5.4e-05 (inactive). In addition, the result in assay [8] was inactive.
On to `Cc1cc(SCCC(=O)O)nc2ccccc12`, for which the cell count in [1] is 685. In addition, the inhibition in assay [1] was -18.8% (inactive); in assay [2] it was -36.7% (inactive); in assay [4], 5.95% (inactive); in assay [9], -15.2% (inactive). Moreover, in assay [2], the nuclei count amounted to 201%. Besides, the z-score in assay [3] (setting [10]) is -0.264; in assay [3] (setting [11]), 0.626; in assay [3] (setting [12]) it was 0.219. Besides, the fluorescence slope is -0.488 (inactive) in assay [5] and 0.00621 (inactive) in assay [7]. In [6], the NADPH fluorescence slope is -4.8e-05 (inactive). Besides, the call in assay [8] was inactive.
`CCOC(=O)c1c(N)sc(=S)c2c1CCC2`: the cell count in assay [1] came out at 618. The inhibition is -6.2% (inactive) in assay [1], -92.1% (inactive) in [2], -11.4% (inactive) in assay [4] and 15% (inactive) in assay [9]. The nuclei count in assay [2] was 139%. In addition, the figures for the z-score in [3] (setting [10]), in [3] (setting [11]) and in assay [3] (setting [12]) were 0.668, -0.746 and -1.03, respectively. The fluorescence slope in assay [5] was -0.467 (inactive); in [7], 0.00293 (inactive). Also, the NADPH fluorescence slope in [6] was -0.000294 (inactive). Also, the result in assay [8] was inactive.
`Cc1ccc(C(=O)C2C(c3cccs3)NC(=O)NC2(O)C(F)(F)F)cc1` (stereo unspecified): in [1], the cell count worked out at 716. Moreover, the inhibition in assay [1] was -7.3% (inactive); in [2], -170% (inactive); in [4], -4.27% (inactive); in [9], -6.21% (inactive). This molecule showed a nuclei count in assay [2] of 142%. Moreover, the results for the z-score in [3] (setting [10]), in [3] (setting [11]) and in assay [3] (setting [12]) were -0.552, -0.778 and 0.548, respectively. Also, the values for the fluorescence slope in [5] and in assay [7] were -0.482 (inactive) and 0.00668 (inactive), respectively. Moreover, the NADPH fluorescence slope in assay [6] is -7.6e-05 (inactive). Moreover, the molecule was called inactive in assay [8].
`CC1(C)Cc2c(sc3ncn4nc(-c5ccco5)nc4c23)CO1`: the cell count in [1] stood at 629. The inhibition in assay [1] was 6.6% (inactive); in [2], -31.6% (inactive); in assay [4] it was -7.67% (inactive); in [9], 16.9% (inactive). In assay [2], this molecule registered a nuclei count of 112%. Moreover, the z-score in assay [3] (setting [10]) is -0.299; in assay [3] (setting [11]), 0.915; in [3] (setting [12]), -1.17. Further, the fluorescence slope in [5] was -0.432 (inactive); in [7] it was 0.00512 (inactive). In assay [6], the NADPH fluorescence slope was -4.1e-05 (inactive). Further, the call in assay [8] was inactive.
`CCOC(=O)NC1(C(F)(F)F)C(=O)NC(C)=C1C#N` (stereo unspecified): in [1], the cell count is 377. Besides, the inhibition in [1] was 3.7% (inactive); in [2], 5.5% (inactive); in [4], 3.42% (inactive); in assay [9], 23.5% (inactive). Further, the nuclei count in assay [2] is 129%. For the same molecule, the z-score in assay [3] (setting [10]) is -0.0977; in assay [3] (setting [11]), -0.0162; in assay [3] (setting [12]) it was 0.321. Moreover, the results for the fluorescence slope in assay [5] and in assay [7] were -0.427 (inactive) and 0.00503 (inactive), respectively. For the same molecule, in assay [6], the NADPH fluorescence slope was -0.000119 (inactive). Moreover, in assay [8], the molecule was called inactive.
On to `CN(Cc1ccccc1)c1ncnc2ccc(Br)cc12`, for which the cell count in assay [1] was 591. In addition, the inhibition in assay [1] is -9.8% (inactive); in assay [2], -5.2% (inactive); in assay [4] it was 2.92% (inactive); in assay [9], 18.9% (inactive). The same molecule displayed a nuclei count in [2] of 116%. Also, the values for the z-score in assay [3] (setting [10]), in [3] (setting [11]) and in assay [3] (setting [12]) were -0.293, -0.951 and 0.281, respectively. Further, the fluorescence slope was -0.517 (inactive) in assay [5] and 0.00669 (inactive) in [7]. In addition, the NADPH fluorescence slope in assay [6] was -8e-05 (inactive). The outcome in assay [8] was inactive.
Take `CCC(=O)Nc1ccc(-c2nnc(SCC(=O)NCC3CCCO3)n2C)cc1` (stereo unspecified): in assay [1], the cell count was found to be 656. Also, the inhibition in assay [1] was -4.5% (inactive); in [2] it was 10.4% (inactive); in assay [4] it was -2.09% (inactive); in [9], -4.35% (inactive). The nuclei count in assay [2] came to 160%. The results for the z-score in assay [3] (setting [10]), in assay [3] (setting [11]) and in assay [3] (setting [12]) were -0.113, 1.6 and 0.412, respectively. In addition, the fluorescence slope is -0.5 (inactive) in [5] and 0.0052 (inactive) in assay [7]. Also, the NADPH fluorescence slope in assay [6] was -5.7e-05 (inactive). In addition, the molecule was classed as inactive in assay [8].

As a reminder, the inhibition is the drop in the measured response relative to a control, in per cent.
